Screening results deposited in PubChem BioAssay by Sanford-Burnham Center for Chemical Genomics.
Only a sample is shown.
HKDC1 act – HKDC1 hexokinase activators, primary screen, biochemical, fluorescence, uHTS; 340,000 tested, 0.056% active; recombinant HKDC1, G6PDH/diaphorase resazurin fluorescence; stronger effect = lower value; activity change, negative = activation, % at 20 µM;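 active means activation of 40% or more at 20 µM, a change of -40% or lower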
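Material: in-house human HKDC1 enzyme, G6PDH and diaphorase coupling enzymes | Quantity: HKDC1 at 5 µg/mL final | Medium: Tris buffer at pH 8.0 containing MgCl2 | Compound dosing: 20 µM single dose | Schedule: 90 min reaction at room temperature, dark | Measured by: Resorufin fluorescence, 525/613 nm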
Starred values were filed as active, the others as inactive.

SMILES	HKDC1 act
CC(OC(=O)c1cc(O)c2ccccc2c1O)C(=O)Nc1ccc(C(N)=O)cc1 (stereo unspecified)	39
COc1cccc(/C=N/Nc2ccc([N+](=O)[O-])cn2)c1O	36
COC(=O)CCC(=O)OC1(C)C(=O)C2=COC(c3ccc(OC)cc3)=CC2=C(Br)C1=O (stereo unspecified)	37
CCCC(=O)NC1=C(Cl)C(=O)c2ccccc2C1=O	60
CCC(C)C(N)C1=NC(C(=O)N[C@@H](CC(C)C)C(=O)N[C@H](CCC(=O)[O-])C(=O)N[C@H](C(=O)N[C@H]2CCCCNC(=O)[C@H](CC(N)=O)NC(=O)[C@@H](CC(=O)[O-])NC(=O)[C@H](Cc3cnc[nH]3)NC(=O)[C@@H](Cc3ccccc3)NC(=O)[C@H]([C@@H](C)CC)NC(=O)[C@@H](CCCN)NC2=O)[C@@H](C)CC)CS1.[Zn+2] (stereo partly specified)	92
Nc1ccc(S(=O)(=O)c2cc(O)c3ccccc3c2O)cc1	55
Cc1cccc(NC2=C/C(=N/S(=O)(=O)c3cccs3)c3ccccc3C2=O)c1	53
Cc1nc2c3cc(F)ccc3n(Cc3ccccc3)c2s1	-60*
CC1CCc2c(c3ccccc3n2C(=O)CCl)C1 (stereo unspecified)	46
O=C1C=CC(=O)c2c(O)c(N3CCN(CCOCCO)CC3)c(Br)c(O)c21	46
